From ChEMBL document CHEMBL6071131, “New substituted benzoxazine derivatives as potent inducers of membrane permeability and cell death” (Bioorg Med Chem, 2024)

Each molecule was assayed on MCF7 (assay: Antiproliferative activity against human MCF7 cells incubated for 72 hrs by SRB assay). Conditions: MCF7, 72 h.
Assay type: functional, cell-based
Method in brief: (§1)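 Sulforhodamine B colorimetric read-out after 72 h drug exposure. Cells kept in DMEM with 10 % FBS and 1 % penicillin/streptomycin at 37 °C under 5 % CO₂, mycoplasma-checked, passaged under 6 months. Compounds given from DMSO stocks diluted in medium, final DMSO ≤ 0.1 % v/v, with DMSO-only parallel cultures as controls. IC50 reported as mean ± SD of three independent determinations, each run in duplicate.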

| Compound | IC50 [µM] |
| --- | --- |
| Cc1ccc(S(=O)(=O)N2CC(CCn3cnc4c(C(F)(F)F)ncnc43)Oc3cc(Cl)ccc32)cc1 (stereo not drawn) | 23 |
| Cc1ccc(S(=O)(=O)N2CC(CCn3cnc4c(C(F)(F)F)ncnc43)Oc3ccc(Br)cc32)cc1 (stereo not drawn) | 20.6 |
| Cc1ccc(S(=O)(=O)N2CC(CCn3cnc4c(Cl)ncnc43)Oc3ccc(Br)cc32)cc1 (stereo not drawn) | 14.5 |
| Cc1ccc(S(=O)(=O)N2CC(CCn3cnc4c(Br)ncnc43)Oc3ccc(Br)cc32)cc1 (stereo not drawn) | 7.31 |
| Cc1ccc(S(=O)(=O)N2CC(CCn3cnc4c(C(F)(F)F)ncnc43)Oc3ccc(C)cc32)cc1 (stereo not drawn) | 31.1 |
| Cc1ccc(S(=O)(=O)N2CC(CCn3cnc4c(Br)ncnc43)Oc3ccc(C)cc32)cc1 (stereo not drawn) | 4.01 |

Each molecule was assayed on HCT-116 (assay: Antiproliferative activity against human HCT-116 cells incubated for 72 hrs by SRB assay). Conditions: HCT-116, 72 h.
Assay type: functional, cell-based
Method in brief: as §1

| Compound | IC50 [µM] |
| --- | --- |
| Cc1ccc(S(=O)(=O)N2CC(CCn3cnc4c(C(F)(F)F)ncnc43)Oc3cc(Cl)ccc32)cc1 (stereo not drawn) | 13.6 |
| Cc1ccc(S(=O)(=O)N2CC(CCn3cnc4c(C(F)(F)F)ncnc43)Oc3ccc(Br)cc32)cc1 (stereo not drawn) | 23.6 |
| Cc1ccc(S(=O)(=O)N2CC(CCn3cnc4c(Cl)ncnc43)Oc3ccc(Br)cc32)cc1 (stereo not drawn) | 15.7 |
| Cc1ccc(S(=O)(=O)N2CC(CCn3cnc4c(Br)ncnc43)Oc3ccc(Br)cc32)cc1 (stereo not drawn) | 16.4 |
| Cc1ccc(S(=O)(=O)N2CC(CCn3cnc4c(C(F)(F)F)ncnc43)Oc3ccc(C)cc32)cc1 (stereo not drawn) | 4.63 |
| Cc1ccc(S(=O)(=O)N2CC(CCn3cnc4c(Br)ncnc43)Oc3ccc(C)cc32)cc1 (stereo not drawn) | 9.4 |

Species on record: Homo sapiens
Assay: Inhibition of human AKT assessed as residual activity at 5 uM relative to control
Conditions: not given
Method in brief: (§2)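 Residual kinase activity determined with each compound at 5×10⁻⁶ and 5×10⁻⁵ M, in singlicate per kinase assay, expressed relative to uninhibited control.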

| Compound | Activity [%] |
| --- | --- |
| Cc1ccc(S(=O)(=O)N2CC(CCn3cnc4c(Br)ncnc43)Oc3ccc(C)cc32)cc1 (stereo not drawn) | 89 |

Species on record: Homo sapiens
Assay: Inhibition of human AKT assessed as residual activity at 50 uM relative to control
Conditions: not given
Method in brief: as §2

| Compound | Activity [%] |
| --- | --- |
| Cc1ccc(S(=O)(=O)N2CC(CCn3cnc4c(Br)ncnc43)Oc3ccc(C)cc32)cc1 (stereo not drawn) | 106 |

These molecules were tested against 5'-AMP-activated protein kinase catalytic subunit alpha-1 (Homo sapiens) (UniProt Q13131) (assay: Inhibition of human AMPK alpha-1 assessed as residual activity at 5 uM relative to control). Conditions: not given.
Method in brief: as §2

Chain of 5'-AMP-activated protein kinase catalytic subunit alpha-1 (Homo sapiens) (Q13131 whole entry, looked up): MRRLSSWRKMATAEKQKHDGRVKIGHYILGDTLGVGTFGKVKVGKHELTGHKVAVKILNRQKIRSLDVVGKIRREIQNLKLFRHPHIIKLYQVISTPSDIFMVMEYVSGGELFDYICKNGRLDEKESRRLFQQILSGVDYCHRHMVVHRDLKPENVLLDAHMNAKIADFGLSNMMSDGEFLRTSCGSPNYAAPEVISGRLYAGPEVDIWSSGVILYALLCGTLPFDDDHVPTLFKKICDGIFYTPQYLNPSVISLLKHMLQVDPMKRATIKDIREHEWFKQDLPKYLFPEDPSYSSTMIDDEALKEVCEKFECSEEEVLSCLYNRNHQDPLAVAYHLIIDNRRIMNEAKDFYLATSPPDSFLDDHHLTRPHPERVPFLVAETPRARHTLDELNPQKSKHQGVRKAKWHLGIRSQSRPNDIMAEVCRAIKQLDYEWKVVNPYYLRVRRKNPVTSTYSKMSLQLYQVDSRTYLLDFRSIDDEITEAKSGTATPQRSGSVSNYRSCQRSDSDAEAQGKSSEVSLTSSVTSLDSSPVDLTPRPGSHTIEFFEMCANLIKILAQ

| Compound | Activity [%] |
| --- | --- |
| Cc1ccc(S(=O)(=O)N2CC(CCn3cnc4c(Br)ncnc43)Oc3ccc(C)cc32)cc1 (stereo not drawn) | 90 |

The molecules below were run against 5'-AMP-activated protein kinase catalytic subunit alpha-1 (Homo sapiens) (UniProt Q13131) (assay: Inhibition of human AMPK alpha-1 assessed as residual activity at 50 uM relative to control). Conditions: not given.
Method in brief: as §2

| Compound | Activity [%] |
| --- | --- |
| Cc1ccc(S(=O)(=O)N2CC(CCn3cnc4c(Br)ncnc43)Oc3ccc(C)cc32)cc1 (stereo not drawn) | 86 |

Each molecule was assayed against Epidermal growth factor receptor (Homo sapiens) (UniProt P00533) (assay: Inhibition of human EGFR assessed as residual activity at 5 uM relative to control). Conditions: not given.
Method in brief: as §2

Chain of Epidermal growth factor receptor (Homo sapiens) (P00533 whole entry): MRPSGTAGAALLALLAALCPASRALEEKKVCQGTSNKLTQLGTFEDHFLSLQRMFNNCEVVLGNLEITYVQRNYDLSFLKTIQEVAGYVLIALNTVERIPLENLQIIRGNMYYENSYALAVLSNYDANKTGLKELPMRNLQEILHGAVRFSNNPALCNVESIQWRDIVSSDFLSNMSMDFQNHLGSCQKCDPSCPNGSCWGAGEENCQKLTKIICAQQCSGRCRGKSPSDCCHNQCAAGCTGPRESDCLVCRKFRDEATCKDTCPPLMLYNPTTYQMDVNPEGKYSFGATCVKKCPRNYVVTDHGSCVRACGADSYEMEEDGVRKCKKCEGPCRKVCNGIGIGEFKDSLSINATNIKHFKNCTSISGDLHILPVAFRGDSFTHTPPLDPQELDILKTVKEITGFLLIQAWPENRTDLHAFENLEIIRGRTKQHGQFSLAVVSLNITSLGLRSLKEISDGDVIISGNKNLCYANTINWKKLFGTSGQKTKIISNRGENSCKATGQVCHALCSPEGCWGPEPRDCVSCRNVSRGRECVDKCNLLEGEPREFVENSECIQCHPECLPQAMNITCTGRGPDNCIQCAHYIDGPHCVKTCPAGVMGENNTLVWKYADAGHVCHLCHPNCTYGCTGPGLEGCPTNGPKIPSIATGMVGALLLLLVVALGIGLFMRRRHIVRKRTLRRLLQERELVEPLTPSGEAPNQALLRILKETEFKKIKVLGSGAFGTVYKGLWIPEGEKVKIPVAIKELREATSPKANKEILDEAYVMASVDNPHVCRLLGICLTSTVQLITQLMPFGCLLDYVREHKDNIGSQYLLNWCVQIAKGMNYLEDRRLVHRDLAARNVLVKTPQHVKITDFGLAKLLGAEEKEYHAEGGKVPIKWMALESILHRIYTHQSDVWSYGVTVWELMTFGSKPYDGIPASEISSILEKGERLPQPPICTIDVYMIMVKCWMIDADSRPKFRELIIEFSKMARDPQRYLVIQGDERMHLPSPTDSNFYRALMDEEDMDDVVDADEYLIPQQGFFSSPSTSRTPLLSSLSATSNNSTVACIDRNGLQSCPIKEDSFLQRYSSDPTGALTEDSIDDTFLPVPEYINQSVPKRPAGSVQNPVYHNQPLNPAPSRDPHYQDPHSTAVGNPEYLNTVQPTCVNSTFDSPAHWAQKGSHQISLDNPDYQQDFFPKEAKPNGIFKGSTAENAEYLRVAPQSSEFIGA

| Compound | Activity [%] |
| --- | --- |
| Cc1ccc(S(=O)(=O)N2CC(CCn3cnc4c(Br)ncnc43)Oc3ccc(C)cc32)cc1 (stereo not drawn) | 97 |

The molecules below were run against Epidermal growth factor receptor (Homo sapiens) (UniProt P00533) (assay: Inhibition of human EGFR assessed as residual activity at 50 uM relative to control). Conditions: not given.
Method in brief: as §2

| Compound | Activity [%] |
| --- | --- |
| Cc1ccc(S(=O)(=O)N2CC(CCn3cnc4c(Br)ncnc43)Oc3ccc(C)cc32)cc1 (stereo not drawn) | 67 |

These molecules were tested against Receptor tyrosine-protein kinase erbB-2 (Homo sapiens) (UniProt P04626) (assay: Inhibition of human HER2 assessed as residual activity at 5 uM relative to control). Conditions: not given.
Method in brief: as §2

Chain of Receptor tyrosine-protein kinase erbB-2 (Homo sapiens) (P04626 whole entry): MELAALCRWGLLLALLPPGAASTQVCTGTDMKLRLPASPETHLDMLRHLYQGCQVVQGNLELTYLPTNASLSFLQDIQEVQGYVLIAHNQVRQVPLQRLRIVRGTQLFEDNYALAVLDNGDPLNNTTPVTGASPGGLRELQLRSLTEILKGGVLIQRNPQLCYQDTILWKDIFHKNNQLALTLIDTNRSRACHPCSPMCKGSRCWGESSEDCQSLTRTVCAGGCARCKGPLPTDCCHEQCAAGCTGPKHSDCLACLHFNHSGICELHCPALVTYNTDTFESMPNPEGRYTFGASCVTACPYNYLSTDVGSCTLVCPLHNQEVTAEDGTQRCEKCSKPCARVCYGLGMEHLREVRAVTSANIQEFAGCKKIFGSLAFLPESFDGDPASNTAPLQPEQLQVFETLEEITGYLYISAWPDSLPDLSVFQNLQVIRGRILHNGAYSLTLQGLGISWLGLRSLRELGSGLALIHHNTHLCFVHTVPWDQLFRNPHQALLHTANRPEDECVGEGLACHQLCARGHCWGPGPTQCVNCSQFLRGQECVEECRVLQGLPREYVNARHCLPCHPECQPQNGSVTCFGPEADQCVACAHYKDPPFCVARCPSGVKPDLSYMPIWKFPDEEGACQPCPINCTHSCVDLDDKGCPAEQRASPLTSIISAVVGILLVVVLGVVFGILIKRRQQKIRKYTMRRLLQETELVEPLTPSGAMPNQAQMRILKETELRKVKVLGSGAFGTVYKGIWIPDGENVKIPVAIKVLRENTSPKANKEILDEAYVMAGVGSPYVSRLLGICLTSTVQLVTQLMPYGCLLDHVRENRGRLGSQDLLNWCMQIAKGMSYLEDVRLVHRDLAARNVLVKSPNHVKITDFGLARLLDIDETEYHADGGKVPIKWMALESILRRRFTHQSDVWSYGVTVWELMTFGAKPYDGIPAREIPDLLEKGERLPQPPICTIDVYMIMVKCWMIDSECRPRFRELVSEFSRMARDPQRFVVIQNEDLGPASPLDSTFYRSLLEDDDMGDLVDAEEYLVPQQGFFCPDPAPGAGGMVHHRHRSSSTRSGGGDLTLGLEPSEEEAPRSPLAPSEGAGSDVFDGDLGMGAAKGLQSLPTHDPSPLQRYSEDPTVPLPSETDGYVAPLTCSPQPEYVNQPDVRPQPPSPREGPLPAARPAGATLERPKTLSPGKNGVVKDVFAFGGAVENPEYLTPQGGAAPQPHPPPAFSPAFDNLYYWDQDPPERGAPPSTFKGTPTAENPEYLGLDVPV

| Compound | Activity [%] |
| --- | --- |
| Cc1ccc(S(=O)(=O)N2CC(CCn3cnc4c(Br)ncnc43)Oc3ccc(C)cc32)cc1 (stereo not drawn) | 99 |

The molecules below were run against Receptor tyrosine-protein kinase erbB-2 (Homo sapiens) (UniProt P04626) (assay: Inhibition of human HER2 assessed as residual activity at 50 uM relative to control). Conditions: not given.
Method in brief: as §2

| Compound | Activity [%] |
| --- | --- |
| Cc1ccc(S(=O)(=O)N2CC(CCn3cnc4c(Br)ncnc43)Oc3ccc(C)cc32)cc1 (stereo not drawn) | 55 |

What follows are molecules tested against Mitogen-activated protein kinase 1 (Homo sapiens) (UniProt P28482) (assay: Inhibition of human ERK2 assessed as residual activity at 5 uM relative to control). Conditions: not given.
Method in brief: as §2

Chain of Mitogen-activated protein kinase 1 (Homo sapiens) (P28482 whole entry): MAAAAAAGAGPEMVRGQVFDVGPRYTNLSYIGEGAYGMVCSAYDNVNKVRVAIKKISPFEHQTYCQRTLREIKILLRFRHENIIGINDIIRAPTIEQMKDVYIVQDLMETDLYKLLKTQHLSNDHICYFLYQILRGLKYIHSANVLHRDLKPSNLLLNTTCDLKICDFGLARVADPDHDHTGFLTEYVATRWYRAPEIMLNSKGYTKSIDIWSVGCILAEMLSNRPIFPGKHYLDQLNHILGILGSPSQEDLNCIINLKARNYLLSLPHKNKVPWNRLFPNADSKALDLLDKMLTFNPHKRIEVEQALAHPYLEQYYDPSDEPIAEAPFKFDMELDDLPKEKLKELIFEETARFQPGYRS

| Compound | Activity [%] |
| --- | --- |
| Cc1ccc(S(=O)(=O)N2CC(CCn3cnc4c(Br)ncnc43)Oc3ccc(C)cc32)cc1 (stereo not drawn) | 81 |

Each molecule was assayed against Mitogen-activated protein kinase 1 (Homo sapiens) (UniProt P28482) (assay: Inhibition of human ERK2 assessed as residual activity at 50 uM relative to control). Conditions: not given.
Method in brief: as §2

| Compound | Activity [%] |
| --- | --- |
| Cc1ccc(S(=O)(=O)N2CC(CCn3cnc4c(Br)ncnc43)Oc3ccc(C)cc32)cc1 (stereo not drawn) | 74 |

Each molecule was assayed against Mitogen-activated protein kinase 8 (Homo sapiens) (UniProt P45983) (assay: Inhibition of human JNK1 assessed as residual activity at 5 uM relative to control). Conditions: not given.
Method in brief: as §2

Chain of Mitogen-activated protein kinase 8 (Homo sapiens) (P45983 whole entry): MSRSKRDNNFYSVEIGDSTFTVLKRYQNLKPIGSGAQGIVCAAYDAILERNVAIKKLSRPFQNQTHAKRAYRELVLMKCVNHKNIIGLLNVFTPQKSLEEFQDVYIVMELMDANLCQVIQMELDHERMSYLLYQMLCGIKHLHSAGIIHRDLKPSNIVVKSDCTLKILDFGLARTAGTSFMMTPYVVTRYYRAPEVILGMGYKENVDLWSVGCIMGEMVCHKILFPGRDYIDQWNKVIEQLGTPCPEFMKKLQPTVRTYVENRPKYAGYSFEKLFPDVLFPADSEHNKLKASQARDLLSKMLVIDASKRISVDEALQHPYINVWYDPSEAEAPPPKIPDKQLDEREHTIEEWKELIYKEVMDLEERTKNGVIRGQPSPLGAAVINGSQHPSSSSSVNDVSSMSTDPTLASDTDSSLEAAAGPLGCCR

| Compound | Activity [%] |
| --- | --- |
| Cc1ccc(S(=O)(=O)N2CC(CCn3cnc4c(Br)ncnc43)Oc3ccc(C)cc32)cc1 (stereo not drawn) | 84 |

Each molecule was assayed against Mitogen-activated protein kinase 8 (Homo sapiens) (UniProt P45983) (assay: Inhibition of human JNK1 assessed as residual activity at 50 uM relative to control). Conditions: not given.
Method in brief: as §2

| Compound | Activity [%] |
| --- | --- |
| Cc1ccc(S(=O)(=O)N2CC(CCn3cnc4c(Br)ncnc43)Oc3ccc(C)cc32)cc1 (stereo not drawn) | 52 |

What follows are molecules tested against T1, LKB1-STRAD-MO25 complex (Homo sapiens) (UniProt Q15831+Q7RTN6+Q9Y376) (assay: Inhibition of human LKB1/MO25/STRADalpha assessed as residual activity at 5 uM relative to control). Conditions: not given.
Assay type: protein-complex assay
Method in brief: as §2

| Compound | Activity [%] |
| --- | --- |
| Cc1ccc(S(=O)(=O)N2CC(CCn3cnc4c(Br)ncnc43)Oc3ccc(C)cc32)cc1 (stereo not drawn) | 95 |

The molecules below were run against T1, LKB1-STRAD-MO25 complex (Homo sapiens) (assay: Inhibition of human LKB1/MO25/STRADalpha assessed as residual activity at 50 uM relative to control). Conditions: not given.
Assay type: protein-complex assay
Method in brief: as §2

| Compound | Activity [%] |
| --- | --- |
| Cc1ccc(S(=O)(=O)N2CC(CCn3cnc4c(Br)ncnc43)Oc3ccc(C)cc32)cc1 (stereo not drawn) | 131 |

The molecules below were run against Mitogen-activated protein kinase 14 (Homo sapiens) (UniProt Q16539) (assay: Inhibition of human P38-alpha assessed as residual activity at 5 uM relative to control). Conditions: not given.
Method in brief: as §2

Chain of Mitogen-activated protein kinase 14 (Homo sapiens) (Q16539 whole entry): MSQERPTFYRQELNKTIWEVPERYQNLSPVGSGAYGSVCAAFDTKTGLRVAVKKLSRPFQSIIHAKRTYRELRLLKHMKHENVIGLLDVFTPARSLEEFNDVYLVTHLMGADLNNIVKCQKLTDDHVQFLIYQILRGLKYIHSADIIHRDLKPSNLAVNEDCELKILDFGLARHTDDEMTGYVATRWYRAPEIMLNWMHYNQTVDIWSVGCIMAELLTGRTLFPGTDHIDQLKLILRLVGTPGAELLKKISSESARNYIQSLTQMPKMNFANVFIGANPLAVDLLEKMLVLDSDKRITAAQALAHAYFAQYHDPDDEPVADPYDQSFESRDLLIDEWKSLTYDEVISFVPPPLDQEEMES

| Compound | Activity [%] |
| --- | --- |
| Cc1ccc(S(=O)(=O)N2CC(CCn3cnc4c(Br)ncnc43)Oc3ccc(C)cc32)cc1 (stereo not drawn) | 93 |

These molecules were tested against Mitogen-activated protein kinase 14 (Homo sapiens) (UniProt Q16539) (assay: Inhibition of human P38-alpha assessed as residual activity at 50 uM relative to control). Conditions: not given.
Method in brief: as §2

| Compound | Activity [%] |
| --- | --- |
| Cc1ccc(S(=O)(=O)N2CC(CCn3cnc4c(Br)ncnc43)Oc3ccc(C)cc32)cc1 (stereo not drawn) | 70 |
